Several values for one entry are separate records, joined by “and”; a condition that tells them apart may be missing. Equal values may be shown once. Read-outs that look alike come from different tables or passages of the source.
Tests used:
[1] = type: in vivo, healthy participants; details: 200 mg, moderate-fat meal; for AUC(0-t) / AUC(0-inf) / Cmax: human, plasma, oral, geometric LS mean, part 1, analysis of variance, n = 18; for AUC(0-t): AUC0-t; for AUC(0-inf): AUC0-∞
In short: (§1)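 Randomized, open-label, single-dose crossover in healthy adults aged 18–55, with periods separated by a ≥7-day washout. Each oral 200 mg dose was given as two 100-mg units. Plasma was sampled 40 min predose and 1–96 h postdose and assayed by UHPLC-MS/MS. Noncompartmental parameters used actual sampling times. ln-AUC0-t, AUC0-∞ and Cmax were analysed by linear mixed-effects model (treatment, period, sequence fixed; participant random) with 90% CIs.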

[2] = test system: uridine diphosphate glucuronosyltransferase 1A1; details: in vitro; cited from earlier work
[3] = Part 1: safety and tolerability; type: in vivo, healthy participants; details: N = 18
In short: (§2)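 Safety followed a single oral 200 mg dose given as two 100-mg capsules or tablets. Adverse events, clinical laboratory tests, vital signs, 12-lead ECG and physical examination were monitored. The safety population was all participants receiving ≥1 dose, summarized descriptively by treatment. AEs occurring later than last treatment + 5 days were not counted. The investigator assessed each AE for drug relatedness.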

HIV-1 = details: 200-mg dose, treatment-naive adults with HIV-1, phase IIa; cited from earlier work
[4] = test system: organic anion-transporting polypeptide 1B3; details: in vitro; cited from earlier work
[5] = Part 2: food effect on plasma pharmacokinetics of the tablet formulation; type: in vivo, healthy participants; details: for AUC(0-t) / AUC(0-inf) / Cmax: human, plasma, oral, 200 mg, geometric LS mean, part 2, analysis of variance; for AUC(0-t): AUC0-t; for AUC(0-inf): AUC0-∞
In short: as §1

[6] = Part 2: safety and tolerability; type: in vivo, healthy participants; details: for Adverse events: abdominal distention (drug related) / Adverse events: anxiety / Adverse events: any event / Adverse events: diarrhea (drug related) / Adverse events: dysmenorrhea / Adverse events: eye irritation / Adverse events: rash maculopapular (drug related, led to withdrawal): part 2, tablet 200 mg
In short: as §2

HIV-1 subtypes = details: in vitro; cited from earlier work
[7] = cited from earlier work
[8] = drug interaction studies; cited from earlier work
[9] = tablet 200 mg, high fat, n = 21
[10] = tablet 200 mg, moderate fat, n = 20
[11] = tablet 200 mg, high fat vs fasted, part 2
[12] = tablet 200 mg, moderate fat vs fasted, part 2

- AUC(0-t) ([1]; capsule): 33700 ng·h/mL
- AUC(0-t) ([1]; tablet): 33800 ng·h/mL
- AUC(0-inf) ([1]; capsule): 36900 ng·h/mL
- AUC(0-inf) ([1]; tablet): 36900 ng·h/mL
- Cmax ([1]; capsule): 1200 ng/mL
- Cmax ([1]; tablet): 1310 ng/mL
- AUC0-t, geometric LS mean ratio ([1]; tablet vs capsule, part 1): 1.00
- AUC0-∞, geometric LS mean ratio ([1]; tablet vs capsule, part 1): 0.998
- Cmax, geometric LS mean ratio ([1]; tablet vs capsule, part 1): 1.09
- AUC(0-t) ([5]; tablet 200 mg, fasted, n = 13): 12200 ng·h/mL
- AUC(0-t) [5, 9]: 34100 ng·h/mL
- AUC(0-t) [5, 10]: 38500 ng·h/mL
- AUC(0-inf) ([5]; tablet 200 mg, fasted, n = 10): 14200 ng·h/mL
- AUC(0-inf) [5, 9]: 36900 ng·h/mL
- AUC(0-inf) [5, 10]: 41600 ng·h/mL
- Cmax ([5]; tablet 200 mg, fasted, n = 13): 351 ng/mL
- Cmax [5, 9]: 1080 ng/mL
- Cmax [5, 10]: 1440 ng/mL
- AUC0-t, geometric LS mean ratio compared with fasted conditions [5, 11]: 2.79
- AUC0-∞, geometric LS mean ratio compared with fasted conditions [5, 11]: 2.59
- Cmax, geometric LS mean ratio compared with fasted conditions [5, 11]: 3.08
- mean Cmax, fold higher than under fasted conditions ([5]; tablet 200 mg, high-fat conditions, part 2): ~3 fold
- AUC0-t, geometric LS mean ratio compared with fasted conditions [5, 12]: 3.15
- AUC0-∞, geometric LS mean ratio compared with fasted conditions [5, 12]: 2.93
- Cmax, geometric LS mean ratio compared with fasted conditions [5, 12]: 4.10
- mean estimate for CL/F, lower than under fasted conditions ([5]; tablet 200 mg, moderate- or high-fat conditions, part 2): > 60%
- mean Cmax, fold higher than under fasted conditions ([5]; tablet 200 mg, moderate-fat conditions, part 2): ≈ 4 fold
- t1/2, arithmetic mean (SD) ([5]; tablet, single dose 200 mg, fasted conditions, part 2, n = 10): 25.9 (3.33) hour
- t1/2, arithmetic mean (SD) ([5]; tablet, single dose 200 mg, high-fat conditions, part 2, N = 21): 25.1 (4.18) hour
- t1/2, geometric mean (%CVb) ([5]; tablet, single dose 200 mg, moderate-fat conditions, part 2, N = 20): 24.9 (18.0) hour
SMILES: C=C(C)[C@@H]1CC[C@]2(NCCN3CCS(=O)(=O)CC3)CC[C@]3(C)[C@H](CC[C@@H]4[C@@]5(C)CC=C(C6=CC[C@@](CF)(C(=O)O)CC6)C(C)(C)[C@@H]5CC[C@]43C)[C@@H]12 [GSK3640254]
- inhibition of uridine diphosphate glucuronosyltransferase 1A1 [2]: inhibitor
- Adverse events: abdominal distention (drug related) ([3]; part 1, capsule 200 mg): 0 n (%)
- Adverse events: anxiety ([3]; part 1, capsule 200 mg): 0 n (%)
- Adverse events: diarrhea (drug related) ([3]; part 1, capsule 200 mg): 0 n (%)
- Adverse events: dysmenorrhea ([3]; part 1, capsule 200 mg): 0 n (%)
- Adverse events: eye irritation ([3]; part 1, capsule 200 mg): 0 n (%)
- Adverse events: rash maculopapular (drug related, led to withdrawal) ([3]; part 1, capsule 200 mg): 0 n (%)
- Adverse events: abdominal distention (drug related) ([3]; part 1, tablet 200 mg): 0 n (%)
- Adverse events: anxiety ([3]; part 1, tablet 200 mg): 0 n (%)
- Adverse events: any event ([3]; part 1, tablet 200 mg): 1 (6) n (%)
- Adverse events: diarrhea (drug related) ([3]; part 1, tablet 200 mg): 0 n (%)
- Adverse events: dysmenorrhea ([3]; part 1, tablet 200 mg): 0 n (%)
- Adverse events: eye irritation ([3]; part 1, tablet 200 mg): 1 (6%) n (%) and 1 (6) n (%)
- Adverse events: rash maculopapular (drug related, led to withdrawal) ([3]; part 1, tablet 200 mg): 0 n (%)
- reduction in plasma HIV-1 RNA (HIV-1): approximately 2 log10
- inhibition of organic anion-transporting polypeptide 1B3 [4]: inhibitor
- Adverse events: abdominal distention (drug related) ([6]; fasted, N = 19): 0 n (%)
- Adverse events: anxiety ([6]; fasted, N = 19): 0 n (%)
- Adverse events: any event ([6]; fasted, N = 19): 0 n (%)
- Adverse events: diarrhea (drug related) ([6]; fasted, N = 19): 0 n (%)
- Adverse events: dysmenorrhea ([6]; fasted, N = 19): 0 n (%)
- Adverse events: eye irritation ([6]; fasted, N = 19): 0 n (%)
- Adverse events: rash maculopapular (drug related, led to withdrawal) ([6]; fasted, N = 19): 0 n (%)
- Adverse events: abdominal distention (drug related) ([6]; high fat, N = 21): 1 (5) n (%)
- Adverse events: anxiety ([6]; high fat, N = 21): 1 (5) n (%)
- Adverse events: any event ([6]; high fat, N = 21): 5 (24%) n (%) and 5 (24) n (%)
- Adverse events: diarrhea (drug related) ([6]; high fat, N = 21): 2 n (%) and 2 (10) n (%)
- Adverse events: dysmenorrhea ([6]; high fat, N = 21): 1 (5) n (%)
- Adverse events: eye irritation ([6]; high fat, N = 21): 0 n (%)
- Adverse events: rash maculopapular (drug related, led to withdrawal) ([6]; high fat, N = 21): 1 (5) n (%)
- Adverse events: abdominal distention (drug related) ([6]; moderate fat, N = 20): 0 n (%)
- Adverse events: anxiety ([6]; moderate fat, N = 20): 0 n (%)
- Adverse events: any event ([6]; moderate fat, N = 20): 0 n (%)
- Adverse events: diarrhea (drug related) ([6]; moderate fat, N = 20): 0 n (%)
- Adverse events: dysmenorrhea ([6]; moderate fat, N = 20): 0 n (%)
- Adverse events: eye irritation ([6]; moderate fat, N = 20): 0 n (%)
- Adverse events: rash maculopapular (drug related, led to withdrawal) ([6]; moderate fat, N = 20): 0 n (%)
- participants reporting AEs considered related to the study treatment ([6]; part 2, tablets 200 mg, high-fat conditions): 10%
- highest incidence of adverse events ([6]; tablet 200 mg, high-fat conditions): 24%
- inhibition across various HIV-1 subtypes (HIV-1 subtypes): broad‐spectrum potent inhibition
- estimated half-life ([7]; 200-mg dose, healthy participants): approximately 22.6 hours
- tolerability ([7]; phase I studies in healthy participants, headache most common AE): generally well tolerated
- effect on the pharmacokinetics of combined oral contraceptives [8]: no meaningful effect
- effect on the pharmacokinetics of dolutegravir [8]: no meaningful effect
- effect on the pharmacokinetics of tenofovir alafenamide [8]: no meaningful effect

Reference: publication PMC9306620 (Clinical Pharmacology in Drug Development, 2022)
